A selection: hits, their analogues and other compounds. The true share with any hit is near 2.5%.
INS promoter inh: inhibitors of insulin promoter-driven GFP, primary screen, imaging, TRM-6 cells (human fetal islet line), eGFP reporter, cell count. inhibition, % at 2 µM. 130,000 compounds, 0.9% hits. reporter expression induced with tamoxifen;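 active = inhibition above the mean plus 3 SD, with well images judged a real hit on visual review, cut at about 60% in these data, passing the limit was not always enough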
NPY-Y1 PAM-ag: NPY-Y1 receptor potentiators or agonists, primary screen, cell-based | Neuropeptide Y receptor type 1 (Homo sapiens), P25929 | NPY-Y1 expressing cells, potentiator/agonist activation | activation, % at 3.6 µM | 220,000 compounds, 0.37% hits; in the data active = activation above about 33%, passing the limit was not always enough;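 note: cells stimulated with NPY at EC10 then isoproterenol at EC100; 0% = low agonist plus stimulus and 100% = saturating agonist plus stimulus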
Target sequence (P25929 whole entry, looked up): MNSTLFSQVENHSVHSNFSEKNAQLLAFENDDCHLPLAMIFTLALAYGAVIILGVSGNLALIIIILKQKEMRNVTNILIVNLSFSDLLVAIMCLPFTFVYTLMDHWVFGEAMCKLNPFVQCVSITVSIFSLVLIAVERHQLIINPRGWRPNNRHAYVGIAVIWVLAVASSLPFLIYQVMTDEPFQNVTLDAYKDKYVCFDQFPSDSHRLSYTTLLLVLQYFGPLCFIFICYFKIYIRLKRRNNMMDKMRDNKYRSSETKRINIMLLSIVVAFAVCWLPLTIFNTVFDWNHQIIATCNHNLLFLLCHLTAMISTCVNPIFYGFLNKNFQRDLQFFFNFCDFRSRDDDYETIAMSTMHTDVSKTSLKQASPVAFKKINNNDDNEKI
NPY2 pot ag: NPY-Y2 potentiators or agonists, primary screen, cell-based; Neuropeptide Y receptor type 2 (Homo sapiens), P49146; cells expressing NPY-Y2, potentiator/agonist read-out; activation, % at 3.6 µM; 220,000 compounds, 0.45% hits; in the data active = activation above about 27%;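 note: cells stimulated with NPY near EC25 plus isoproterenol at EC100; 0% = vehicle plus submaximal agonist and 100% = vehicle plus saturating agonist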
Insulin prom up: insulin promoter activators in MIN6 cells, imaging, high-content screening, mouse beta cells; AID 1625, 2009; MIN6 insulin promoter-GFP reporter; active compounds read high; 190,000 compounds, 0.3% hits; z-score at 5 µM;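 active = z-score above 3 at 5 µM with at least 500 cells counted in the well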
NPY Y1 blocker: NPY-Y1 receptor antagonists, primary screen, cell-based; Neuropeptide Y receptor type 1 (Homo sapiens), P25929; HEK293-CNG Y1 cells, membrane potential fluorescence; NPY at EC95, then isoproterenol; 200,000 compounds, 1% hits; inhibition, % at 3.6 µM;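 active = inhibition above the campaign mean inhibition of all tested compounds plus 3 SD, cut at about 20% in these data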;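 note: 0% = DMSO wells given NPY plus isoproterenol and 100% = isoproterenol alone without NPY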
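Benchmarks – high control isoproterenol alone, low control NPY with isoproterenol · Material – HEK293 Y1/CNG channel cell line · Times – dye 3 h, compound 60 min room temperature, stimulation 45 min · Probe or stimulus – NPY (25 nM), isoproterenol (1 µM), Ro 20-1724 (25 µM) · Evaluation – % inhibition of NPY effect · Signal – fluorescence, membrane potential probe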
NPY-Y2 antag: NPY-Y2 receptor antagonists, primary screen, cell-based; Neuropeptide Y receptor type 2 (Homo sapiens), P49146; NPY-Y2 expressing cells, antagonist mode; inhibition, % at 2.7 µM; 140,000 compounds, 0.99% hits;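 note: 0% = vehicle with agonist challenge and 100% = reference antagonist with challenge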
NPY-Y1 ant conf: NPY-Y1 receptor antagonists, retest of hits, confirmation, HEK293-CNG cells, membrane potential fluorescence, triplicate. 1,200 compounds, 21% hits. AID 1254, 2008. shares compounds with NPY Y1 blocker. inhibition, % at 3.6 µM. cAMP; NPY challenge against isoproterenol-raised cAMP; in the data active = inhibition above about 20%;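 note: 0% = vehicle with agonist plus stimulus and 100% = stimulus alone without agonist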
NPY-Y2 antag ct: NPY-Y2 receptor antagonists, selectivity check, confirmation, counter-screen for NPY-Y1 antagonist project, HEK293-CNG cells, membrane potential fluorescence, triplicate; shares compounds with NPY Y1 blocker; antagonism; cells given NPY, then isoproterenol; inhibition, % at 3.6 µM; 1,200 compounds, 28% hits; AID 1255, 2008;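 note: 0% = DMSO with agonist challenge and 100% = reference antagonist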
Starred values were filed as active, the others as inactive; i = inactive; ? = inconclusive; / = no result given. Cut-off read from the data, not from the text of the source, unless noted: active = inhibition above about 17%; inactive = the rest.

SMILES	INS promoter inh	NPY-Y1 PAM-ag	NPY2 pot ag	Insulin prom up	NPY Y1 blocker	NPY-Y2 antag	NPY-Y1 ant conf	NPY-Y2 antag ct
CCN1/C(=C/C(C)=C/c2sc3ccccc3[n+]2CC)Sc2ccccc21	i	-12.3	4.2	-3.52	106.5*	/	79.0*	53.4*
CC(CC(=O)NC1CCCC1)c1ccccc1 (configuration not stated)	-25.0	0.3	-3.9	-0.44	4.8	-3.0	/	/
Cc1cc(C)cc(OCc2nnc(SCC(=O)N3CCN(c4ccccc4)CC3)o2)c1	-10.3	-22.0	-8.7	0.29	20.9*	6.0	12.8	16.8
C=CCNC(=S)NCCO	/	-7.9	-4.1	1.11	/	/	/	/
CCOP(=O)(OCC)C(NC(=O)/C=C/c1ccc(OC)cc1)c1ccccc1 (configuration not stated)	/	-5.0	4.0	-0.93	3.1	/	/	/
CCOCCCNC(=S)N1CCCC(c2nc3ccc(C)cc3[nH]2)C1 (configuration not stated)	-60.0	-8.1	-6.1	/	4.4	/	/	/
COc1ccc(CC(=O)NCc2nc(-c3ccccc3)no2)cc1	/	-17.8	-16.8	-0.08	6.9	/	/	/
C=CCn1c(C)cc(C(=O)CSc2nnc(Cc3ccccc3)o2)c1C	7.1	-55.9	-31.8	0.18	21.1*	7.0	9.5	7.8
Cn1c2ccccc2c2cc(C(=O)O)ccc21	56.2	10.4	3.2	/	3.0	1.2	/	/
Cc1ccc(C(C(=O)Nc2ccc3c(c2)OCO3)N(C)C(=O)Cc2c[nH]c3ccccc23)cc1 (configuration not stated)	6.7	11.7	4.3	-0.72	34.9*	0.8	-1.0	-4.5
Cc1ccc(C(=O)c2cc([N+](=O)[O-])ccc2N2CCCCC2)cc1	/	-62.2	-1.7	-1.47	22.0*	16.2	11.9	26.1*
Cc1ccc(NS(=O)(=O)c2ccc(NC(=O)C(C)Sc3ccc(Cl)cc3)cc2)c(C)c1 (configuration not stated)	22.2	-3.1	13.2	0.02	-4.9	-0.8	/	/
CCOC(=O)CSc1nnc(SCCN2C(=O)c3ccccc3C2=O)s1	-14.3	-7.2	2.0	/	0.4	2.9	/	/
COc1ccccc1NC(=O)Nc1ccc(CC#N)cc1	/	11.7	-11.2	-0.21	/	/	/	/
CN(C)/C=C/C(=O)c1cc(N2CCOCC2)ccc1[N+](=O)[O-]	/	-4.5	12.4	0.9	1.8	/	/	/
CCCCN(CCCC)CC(O)COc1ccccc1C(=O)Nc1ccccc1 (configuration not stated)	/	-21.8	-25.9	-2.8	45.6*	/	18.0	18.2*
COc1ccc(-c2c[n+](CC(=O)OC3CC(C)CCC3C(C)C)c3n2CCC3)cc1 (configuration not stated)	/	-47.1	-6.8	-4.91	75.4*	/	61.1*	34.9*
O=C(NCc1ccco1)NC1CCCCC1	-60.0	-6.1	-0.9	/	5.7	3.7	/	/
COc1ccc(CC(=O)NC(C)c2nnc(SCC(=O)Nc3ccccc3)n2C)cc1 (configuration not stated)	/	2.6	-6.5	-0.78	-4.3	/	/	/
Cc1ccc(-c2csc(Nc3ccccc3)[n+]2CCc2ccccc2)cc1	13.3	-21.3	-2.8	/	22.3*	/	6.1	18.1*
C=CCNC(=O)/C(C#N)=C\c1cc(Cl)c(O)c(OCC)c1	/	-17.2	-23.8	-0.28	3.7	1.2	/	/
COc1ccc(N2CCN(C(c3cccc(OC)c3OC)c3nnnn3C3CCCC3)CC2)cc1 (configuration not stated)	48.8	-43.5	-13.5	0.17	23.5*	9.1	21.7*	8.7
C(=C\c1ccccc1)/CN1CCN(c2ncnc3c2oc2ccccc23)CC1	21.4	5.8	-26.3	?	26.0*	13.6	10.6	16.1
Cc1ccc(C(C)C)c(OCCN(C)C)c1	56.7	-3.1	-21.6	/	-2.0	5.6	/	/
N#CCC(=O)NCCCc1ccccc1	0.0	-22.0	3.6	0.21	0.6	0.2	/	/
SMILES	INS promoter inh	NPY-Y1 PAM-ag	NPY2 pot ag	Insulin prom up	NPY Y1 blocker	NPY-Y2 antag	NPY-Y1 ant conf	NPY-Y2 antag ct
CCN(c1ccc(NC(=O)COC(=O)c2cccs2)cc1)C(C)C	7.2	25.0	9.0	0.11	5.5	0.5	/	/
O=C(NCc1ccco1)C(c1ccncc1)N(C(=O)Cc1cccs1)c1ccccc1 (configuration not stated)	-182.1	0.8	-14.4	/	4.9	/	/	/
Cc1ccc(S(=O)(=O)N(CC(=O)NCCC2=CCCCC2)Cc2ccccc2)cc1	-5.6	-10.1	-11.7	-0.83	20.7*	9.7	-1.1	4.2
COc1ccc(CCNC(=O)c2nnn(CC(=O)Nc3cccc(F)c3)c2N)cc1OC	/	-3.0	4.9	-0.7	3.0	/	/	/
COc1cccc(-c2nnc3sc(-c4ccccc4)nn23)c1	/	2.0	0.5	0.65	10.5	7.3	/	/
Nc1nc(N2CCN(C/C=C/c3ccccc3)CC2)nc2ccccc12	-15.0	-22.3	10.6	-1.13	21.9*	8.6	15.2	3.1
O=c1oc2ccccc2c2c1nnn2CCO	/	16.7	-5.4	-0.31	4.1	/	/	/
COc1ccc(CC2(CO)CCN(C(C)Cc3ccc(Cl)cc3)CC2)cc1 (configuration not stated)	/	-34.8	-89.2	-2.27	26.3*	/	16.2	21.5*
COc1ccccc1NC(=O)COC(=O)/C=C/c1ccc2c(c1)OCO2	/	-29.1	-48.8	/	26.8*	/	11.2	7.1
CC1CCCCC1NC(=O)CN1C(=O)CSc2cc(S(=O)(=O)N3CCCCCC3)ccc21 (configuration not stated)	-77.8	-34.5	-10.6	-0.38	31.3*	15.9	6.4	6.2
Cc1ccc(NC(=O)CNc2cccc(C)c2C)c(C)c1	66.7	-3.8	-2.6	-0.92	1.2	1.3	/	/
O=C(c1ccc2c(c1)OCO2)N(CC1CCCO1)C1(C(=O)NC2CCCC2)CCCCC1 (configuration not stated)	/	-2.3	1.4	0.09	30.0*	15.5	13.1	8.1
Cc1nn(-c2ccccc2)c2sc(C(=O)O)cc12	9.1	-52.5	-19.0	1.5	25.1*	12.7	22.1*	15.4
COc1ccccc1NC(=O)COc1ccc(Br)cc1CNCCCN1CCOCC1	-14.3	-11.4	-3.9	-0.69	22.2*	/	11.9	14.7
COc1cc(C2C(C(=O)c3ccco3)=C(O)C(=O)N2CCc2ccccc2)ccc1O (configuration not stated)	/	-2.9	-1.6	-0.27	12.9	8.3	/	/

Screening data (PubChem BioAssay)
